EC50 and CC50 data for 4 molecules are collected here from publication PMC8336461 (Chemical Science, 2021).

The test system of data set [1] is extracellular L. amazonensis. The conditions noted are these: read-out: EC50 against L. amazonensis; cited from earlier work.
Data set [2] can be described thus: Hep G2 cytotoxicity assay. The conditions noted are these: human, Hep G2 cells. In kind it is cell-based.
For data set [3], the system named is T. brucei brucei Lister 427 bloodstream-form parasites. Put plainly: T. brucei cell viability assay. Type of data set: cell-based. To be noted: Trypanosoma brucei, 48 h, read-out: T. brucei EC50. In short, it runs like this:
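Parasite EC50 reported as the mean ± standard error of 3 biological replicates. Each biological replicate's EC50 was calculated from technical triplicate data.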

Another data set concerns T. brucei. The conditions noted are these: read-out: EC50 against T. brucei; cited from earlier work.

Regarding `CCCCCCCCCCCCCCCCOP(=O)([O-])OCC[N+](C)(C)C` [miltefosine], the EC50 (commonly the concentration needed to bring the measured effect to its halfway point) in data set [1] was 1.2 µM.

In the case of `COC(=O)c1[nH]c(C(=O)OC)c(-c2c[nH]c3ccc(Cl)cc23)c1-c1c[nH]c2ccc(Cl)cc12` [Compound 12, lynamicin D], the CC50 (usually the concentration at which the toxic effect on the cells reaches its halfway point) at 72 h in data set [2] was above 10 µM. The EC50 in data set [3] came out at 8.3 ± 1 µM. On the same counts, the results for `COC(=O)c1[nH]cc(-c2c[nH]c3ccc(Cl)cc23)c1-c1c[nH]c2ccc(Cl)cc12` [Compound 13, lynamicin A] are above 10 µM and 8.2 ± 0.45 µM. `CC1(C)OB(O)c2cc(NC(=O)c3ccc(F)cc3C(F)(F)F)ccc21` [acoziborole]: the EC50 with T. brucei is 0.6 µM.
